Rows were chosen to be rich in hits. Some 12% of all compounds tested hit in one or more screens of this group.
CHOP inhibitor: inhibitors of CHOP promoter induction, primary screen, cell-based, unfolded protein response, luciferase reporter; CHO-K1 CHOP-promoter luciferase, tunicamycin-induced, 15-18 h; inhibition, % at 10 µM; 220,000 compounds, 3.8% hits; AID 2732, 2010;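 active = compounds that reduced the stress-induced luciferase reporter signal by more than about 70% of percent inhibition, limit read from the data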;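 note: 0% = tunicamycin plus vehicle and 100% = wells without tunicamycin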
L major viab: Leishmania major promastigote growth inhibition, primary screen; Leishmania major promastigotes, resazurin fluorescence viability; 200,000 compounds, 9% hits; inhibition, % at 10 µM; in the data active = inhibition above about 50%;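 note: promastigotes grown with compound for 44 hours at 28 °C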
Dynein cargo inh: inhibitors of GR-EGFP nuclear translocation, primary screen, dynein cargo transport inhibitor project, imaging, high-content, 3617.4 mouse cells. test concentration mostly 20 µM; stimulated with dexamethasone, 1 µM; hits give low values. z-score, hits read low. 220,000 compounds, 0.47% hits;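 active = plate z-score of nuclear minus cytoplasmic receptor signal below a set negative limit, without overly bright fluorescence or cell loss, cut at about -3.5 in these data, passing the limit was not always enough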;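 note: z-score of nuclear minus cytoplasmic ring GR-EGFP intensity difference per well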
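medium = tetracycline-free induction medium containing charcoal-stripped FBS | also added = 1.0 µM final dexamethasone stimulus | schedule = 48 h induction, 1 h compound, 30 min dex at 37 °C | technique = fixed, Hoechst-stained cells imaged at 10x for EGFP | measure = GR-EGFP nuclear translocation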
MT stabilizer: microtubule stabilizers in HeLa cells, primary screen, imaging, high-content imaging | HeLa tubulin immunostaining HCS, 24 h; share of cells brighter than vehicle mean+2SD | % tubulin-high responders, % at 10 µM | 200,000 compounds, 0.83% hits;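 active = plate Z-score above 3 for both tubulin-high and condensed-nucleus cell shares, with cell loss under 80%, at 10 µM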;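 note: anti alpha tubulin signal scored within the nucleus-defined area of each cell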
b-catenin transl: modulators of beta-catenin nuclear translocation, primary screen, imaging, HeLa cells, immunofluorescence, high-content; nuclear translocation activity, % at 5 µM; 190,000 compounds, 0.3% hits;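 active = nuclear translocation activity above 50% at 5 µM, with a well cell count of 50 or more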;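 note: per-cell ratio of nuclear to cytoplasmic median beta-catenin stain intensity; plate controls were DMSO negative control for no effect and GSK-3 inhibitor IX positive control for full effect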
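test system = HeLa cells, endogenous beta-catenin | dosing = single 5 µM dose plus 0.02–20 µM confirmation series | times = compound treatment 24 h, 37°C, 5% CO2 | technique = beta-catenin immunofluorescence imaging with DAPI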
Autophagy HCS: autophagy modulators in MEF cells, primary screen, imaging, high-content, MEF GFP-LC3; MEF GFP-LC3 puncta imaging; test concentration mostly 10 µM; calls only at 10 µM (by protocol); 190,000 compounds, 0.98% hits; AID 463193, 2010;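 active = percentage of spot-positive cells more than 3 SD above its plate mean, without a fluorescence outlier flag or 80% toxicity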;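 note: spot-positive cell cutoff set from DMSO-treated cells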
* hit, by the source's call; i = inactive; x = no result shown; + = active, no number.

SMILES | CHOP inhibitor | L major viab | Dynein cargo inh | MT stabilizer | b-catenin transl | Autophagy HCS
c1ccc(Nc2nc(-c3ccncc3)nc3ccccc23)cc1 | -21.0 | 16.1 | -0.253 | 3.9 | -1.4 | i
NC(=S)N=Nc1c(O)n(Cc2ccccc2)c2ccccc12 | 8.9 | -5.6 | -0.0362 | 2.1 | -1.2 | i
COc1ccc(CNC(=O)C/C(C)=N/NC(=O)COc2ccc(C)cc2Br)cc1 | 24.7 | -5.7 | -1.55 | 3.8 | 145.9* | i
N#CCCn1nc(-c2ccccc2)cc1Nc1ccccc1NC(=O)c1cccs1 | -8.1 | 58.6* | 0.307 | 2.3 | -2.9 | i
O=C(OCCN1CCOCC1)c1cccs1 | -2.9 | -0.6 | 1.42 | 2.0 | -0.2 | i
CN(c1ncc(C(F)(F)F)cc1Cl)N1C(=O)c2cccc([N+](=O)[O-])c2C1=O | -27.2 | -5.2 | -0.766 | 3.9 | -4.4 | i
Cc1ccc(Cl)cc1NC(=O)COC(=O)C1CCCC1 | 15.1 | 23.3 | 1.26 | 3.8 | -3.3 | i
CCOC(=O)c1c(C)oc2cc3c(C(=O)OCC)c(C)oc3cc12 | x | -6.8 | -0.634 | 3.1 | x | i
O=C/C(=C\Nc1ccc(Cl)cn1)c1nc2cc(Cl)ccc2o1 | 75.0* | -0.2 | -0.98 | 1.2 | 3.8 | i
Cc1cc2c(s1)c1cnn(CC(=O)NCCc3ccccc3)c(=O)c1n2C | 86.9* | -7.5 | -0.734 | 3.8 | -2.0 | i
OC(COc1ccc(CN2CCCCO2)cc1)CN1CCCCC1 (centres undefined) | -10.9 | -2.1 | 0.319 | 2.0 | 0.6 | i
O=C(O)CSCC(=O)N1CCN(S(=O)(=O)c2cc(Cl)cc(Cl)c2)CC1 | 1.6 | x | 0.225 | x | -1.5 | x
Cc1ccc(NC(=O)COC(=O)Cc2ccsc2)c(C)c1 | 10.5 | 1.0 | -0.205 | 3.8 | 1.1 | i
Oc1ccc(N=Nc2n[nH]c(-c3ccccc3)n2)cc1 | -1.1 | 12.2 | 0.712 | 3.0 | -1.8 | i
CC1(c2ccc(OCC#N)cc2)C=C(c2ccc(OCC#N)cc2)n2nc(C(F)(F)F)nc2N1 (centres undefined) | 9.9 | 96.8* | -0.478 | 4.5 | x | i
CCOc1ccc(N(CC(=O)Nc2cccc(F)c2)S(=O)(=O)c2c(C)noc2C)cc1 | 71.5* | 21.7 | 0.113 | 6.4 | -0.1 | i
CCOC1(/N=C(\C)NS(=O)(=O)c2ccc(Cl)cc2)C(C)=CC(=O)C=C1C | 9.6 | -3.4 | -0.562 | 1.9 | -2.1 | i
N#CC1=C(SCC(=O)NCc2ccccc2)NC(=O)CC1c1ccco1 (centres undefined) | 2.3 | 0.8 | -1.36 | 2.7 | -2.6 | i
COC1CCN(Cc2cn(Cc3ccccc3)nc2-c2cc3ccccc3o2)CC1 | 12.0 | 50.5* | 0.746 | 2.9 | -0.2 | +
COc1cc(C(=O)Nc2c(C)cc(C)cc2C)c([N+](=O)[O-])cc1OC | -1.1 | 1.1 | -0.682 | 3.6 | -0.3 | i
COc1ccc(-c2[nH]c(-c3cc(OC)c4c(c3)OCO4)nc2-c2ccccc2)cc1 | 12.5 | 89.1* | -0.711 | 4.5 | -1.6 | i
CC(C)CC(c1nnnn1Cc1ccccc1)N1CCC(C(N)=O)CC1 (centres undefined) | 8.2 | -3.6 | -0.604 | 6.2 | x | i
Clc1ccc(SCCCCn2cncn2)cc1 | -0.7 | 2.5 | -0.316 | 1.5 | 0.7 | i
COC(=O)c1sc(N2C(=O)c3oc4ccccc4c(=O)c3C2c2cccs2)nc1C (centres undefined) | 67.7 | -7.3 | -0.0887 | 3.6 | 1.0 | +
Fc1ccc(NC(=S)NCc2cccnc2)cc1 | 0.8 | 12.9 | 0.73 | 2.7 | 0.9 | i
COC(=O)c1ccc(Nc2cc(C)nc3ccc(C)cc23)cc1 | -21.1 | x | -0.341 | x | 62.4* | x
O=C(NC1CCCCC1)Sc1ccc(Cl)cc1 | -7.7 | 63.5* | -1.58 | 8.1 | -2.2 | i
CNC(=S)N(Cc1cccs1)Cc1cc2cc(OC)c(OC)cc2[nH]c1=O | 5.8 | 61.9* | 0.999 | 1.3 | -0.2 | i
